Arrestin-AP2 inh: blocks beta-arrestin peptide binding to AP2 adaptin; FITC-arrestin peptide / GST-AP2 beads, flow cytometry; AP2 beta2 appendage carries R879A mutation; inhibition, % at 10 µM; AID 504490; 340,000 compounds, 0.31% hits;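 active means inhibition above a set limit, near 3 SD of compounds lacking own fluorescence, cut at about 54% in these data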;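 further: plate controls were DMSO wells for no effect and 5 µM unlabelled arrestin peptide for full effect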
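Measured by: flow cytometry, FL1 (488/535 nm); Material: AP2 appendage R879A on GSH beads; Evaluation: percent response; Timing: pre-incubation 12 min, peptide binding 1 h, room temperature; Also added: 50 nM FITC-arrestin peptide; Medium: PBS with 0.05% Tween 20 and 0.1% BSA.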
ABCB6 inh 2: inhibitors of human ABC transporter ABCB6 | Q9NP58 | K562-ABCB6 porphyrin accumulation, flow cytometry, 1 h; stronger effect = lower value | fluorescence ratio to DMSO, % at 10 µM | 360,000 compounds, 0.19% hits | AID 602162;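 active means fluorescence ratio to DMSO below 75%, the collection mean minus 3 SD; inconclusive means too few cells collected in the well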;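 further: signal is porphyrin accumulated inside mitochondria; 100% equals median channel fluorescence of DMSO control wells; lower ratio means ABCB6 inhibition with less porphyrin fluorescence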
Myeloid diff MLP: myeloid differentiation induction | 360,000 compounds, 1% hits | calls only at 10 µM | ER-HoxA9 myeloid progenitors, lysozyme-GFP differentiation, flow cytometry;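 active means normalized GFP-positive differentiation at or above the plate's own cutoff, the solvent-only control mean plus 3 SD; inconclusive means no clear call, values can overlap the other calls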;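 further: cells exposed to compound for four days before flow analysis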
ATG4B inhibitor: blocks human ATG4B protease cleavage of LC3 substrate; 340,000 compounds, 0.51% hits; inhibition, % at 8.33 µM; ATG4B cleavage of LC3-PLA2, NBD-HPC fluorescence, 1 h; in the data active means inhibition above about 40%
NRP1-CendR mod: alters CendR peptide binding to human NRP-1. inhibition, % at 25 µM. FAM-RPARPAR peptide binding to NRP-1, fluorescence polarization. 360,000 compounds, 0.85% hits;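 active means inhibition or corrected inhibition above about 18%, plus a signal ratio from 0.5 to 1.5, limit read from the data, passing the limit was not always enough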
Target sequence (O14786 whole entry, looked up): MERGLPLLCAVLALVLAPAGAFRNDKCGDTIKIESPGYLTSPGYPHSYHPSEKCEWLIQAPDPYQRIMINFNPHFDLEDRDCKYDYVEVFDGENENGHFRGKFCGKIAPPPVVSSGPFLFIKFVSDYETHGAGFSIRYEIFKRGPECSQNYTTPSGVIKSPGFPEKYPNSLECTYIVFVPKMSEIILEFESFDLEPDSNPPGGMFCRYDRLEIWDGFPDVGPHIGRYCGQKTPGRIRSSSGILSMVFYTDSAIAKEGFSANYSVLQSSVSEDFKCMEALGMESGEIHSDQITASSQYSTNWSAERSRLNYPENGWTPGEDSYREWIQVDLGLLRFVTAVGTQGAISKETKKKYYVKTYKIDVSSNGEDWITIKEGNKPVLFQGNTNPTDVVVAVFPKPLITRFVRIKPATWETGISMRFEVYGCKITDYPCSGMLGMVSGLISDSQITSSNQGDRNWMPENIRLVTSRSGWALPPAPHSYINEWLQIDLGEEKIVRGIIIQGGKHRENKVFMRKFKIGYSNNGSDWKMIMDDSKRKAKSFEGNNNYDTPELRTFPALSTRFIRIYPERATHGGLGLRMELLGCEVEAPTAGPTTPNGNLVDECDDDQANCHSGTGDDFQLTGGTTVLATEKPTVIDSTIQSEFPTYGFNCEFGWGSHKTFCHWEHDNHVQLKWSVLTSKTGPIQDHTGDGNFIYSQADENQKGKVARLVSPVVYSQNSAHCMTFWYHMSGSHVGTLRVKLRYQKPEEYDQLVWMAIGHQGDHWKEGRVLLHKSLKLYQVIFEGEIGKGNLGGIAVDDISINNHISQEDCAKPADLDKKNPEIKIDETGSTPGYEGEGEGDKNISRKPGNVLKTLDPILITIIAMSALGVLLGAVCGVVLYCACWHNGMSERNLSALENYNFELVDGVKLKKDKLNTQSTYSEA
Granule exo inh: blocks lytic granule exocytosis | 360,000 compounds, 0.66% hits | TALL-104 LAMP-1 surface exposure, flow cytometry; cells stimulated with thapsigargin and PMA | inhibition, % at 10 µM;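 active means inhibition above about 55%, limit read from the data; inconclusive means no clear call, values can overlap the other calls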
Active calls of the source: *; i = inactive; ? = inconclusive; · = not tested or not shown; + = active, no number. This is a sample that favours compounds with a hit; in the whole collection about 3.3% have one here.

SMILES	Arrestin-AP2 inh	ABCB6 inh 2	Myeloid diff MLP	ATG4B inhibitor	NRP1-CendR mod	Granule exo inh
CC1(NC(=O)CCc2nc3sc4c(c3c(=O)[nH]2)CCCC4)CCS(=O)(=O)C1 (stereo unspecified)	10	96	i	4	-46	5
O=C(Cc1cccs1)N=Nc1c(O)[nH]c2ccc(Br)cc12	1	94	i	-9	-4	-5
CN(C)S(=O)(=O)c1cccc(NC(=O)c2cccc(NS(=O)(=O)c3ccccc3)c2)c1	0	95	i	-9	-9	-8
COC(=O)Nc1nc(-c2cc(Cl)ccc2Cl)cs1	11	102	i	7	-9	1
Cc1ccc(C(C#N)c2ccc(C(=O)c3ccc(F)cc3)cc2)cc1 (stereo unspecified)	-11	101	i	-5	33*	-3
CCC(C)NC(=O)CCc1nc2ccccc2n1-c1ccccc1 (stereo unspecified)	11	95	i	-1	15	-4
COc1ccc(Cc2[nH]n3c(=O)cc(C(C)C)nc3c2-c2ccccc2)cc1	18	103	i	-6	18*	-1
CNc1cncc(-c2ccc(F)cc2F)n1	·	103	i	·	-3	-4
COCCCNCCOc1ccccc1-c1ccccc1	-4	96	i	-5	1	-5
Cc1ccc(OCC(=O)c2cc(C)n(-c3cc(C)on3)c2C)c([N+](=O)[O-])n1	37	98	+	-5	6	-3
Cc1cc(C)n(-c2nc(N(c3ccccc3)c3ccccc3)nc(-n3nc(C)cc3C)n2)n1	11	94	i	0	-2	88*
CN1/C(=C\C(=O)c2cccc(S(=O)(=O)N3CCCCC3)c2)C(C)(C)c2ccccc21	8	99	i	3	5	0
CC(C)[C@@H](CO)NC(=O)[C@H]1O[C@@H](n2cnc3c(N)ncnc32)[C@H](O)[C@@H]1O	·	99	i	·	10	3
CCC(C)NC(=O)c1ccccc1NC(=O)/C(=C/c1ccc(OC)cc1)c1ccccc1 (stereo unspecified)	-9	93	i	-2	-3	-2
COCCOC(=O)c1cc(C(=O)c2cc(F)ccc2O)coc1=N	27	105	+	-9	-23	0
COc1cccc(CC2(CO)CCCN(Cc3ccccc3Cl)C2)c1 (stereo unspecified)	-4	95	i	6	12	10
COC(=O)[C@]12CCCCC=C1N(CCC1=CCCCC1)C(=O)[C@H](CC(=O)N1CCN(C(=O)C3CC3)CC1)C2	·	91	i	·	-6	-2
O=C(Nc1ccccc1N1CCOCC1)c1ccc(N2CCCC2=O)cc1	-1	103	i	-8	25*	-9
Cc1nnc(N2C(=O)C(O)=C(C(=O)c3ccco3)C2c2ccc(C(C)(C)C)cc2)s1 (stereo unspecified)	-1	124	+	-17	-64	0
Cc1ccc(C(=O)CNc2ccc(C)c(Cl)c2)cc1	10	88	i	6	30*	-2
O=C(COC(=O)c1cccc(S(=O)(=O)N2CCCCC2)c1)NCc1ccccc1	13	92	i	4	5	4
CCOC(=O)C1C(c2ccccc2Cl)NC(=O)N(C)C1(O)C(F)(F)F (stereo unspecified)	7	102	+	-3	0	-5
COc1ccc(-c2cc(C(F)(F)F)n3ncc(C(=O)NCC4CCCO4)c3n2)cc1OC (stereo unspecified)	16	64*	i	-11	-268	-2
CC1CN(c2nc3c(c(=O)[nH]c(=O)n3C)n2Cc2ccccc2F)CC(C)O1 (stereo unspecified)	-11	95	i	-13	6	-5
Cc1ccc(C(=O)NC(=S)/C=C2\N(C)c3ccccc3C2(C)C)cc1	-5	i	+	16	-49	8
CN(C(=O)COC(=O)c1ccccc1SCC(=O)N1CCCC1)C1CCS(=O)(=O)C1 (stereo unspecified)	-8	99	i	-1	20*	-1
CSc1cccc(N2CC(C(=O)N(Cc3nnc(-c4ccccc4Cl)o3)C3CC3)CC2=O)c1 (stereo unspecified)	8	96	+	-6	6	5
COc1cccc(C=NNc2ccc([N+](=O)[O-])cn2)c1OC	7	99	i	4	-24	3
Cc1ccc(C(=O)CCC(=O)Nc2cccc(C(F)(F)F)c2)cc1	-6	98	i	-7	26*	0
COc1ccc(CCNC(=O)/C(C#N)=C2\N=C(NC(=O)c3ccco3)c3ccccc32)cc1	52	101	i	-8	-24	84*

Screening results: PubChem BioAssay, several laboratories
